According to ChEMBL document CHEMBL1128223 (J Med Chem, 1995):

Experiments:
SK-OV-3 = experiment: Cytotoxicity was determined in vitro in SK-OV-3 cells (ovarian) of human tumor cell lines by using MTT assay; format: functional, cell-based
Summary of the method: (§1)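 MTT microculture tetrazolium assay. Cells grown in α-MEM with 15% heat-inactivated FBS, glutamine, pyruvate, insulin and nonessential amino acids at 37 °C, 5% CO2. Seeded at 1500–4000 cells/well and allowed to adhere overnight. Exposed to compound for 48 h, then fresh medium for 48 h, quadruplicate per concentration. MTT 4 h, dye extracted in DMSO, A570 read. IC50 (50% cell kill) from four-parameter logistic fit.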

HT-29 [1] = experiment: Cytotoxicity was determined in vitro in HT-29 cells(colon) of human tumor cell lines by using MTT assay; format: functional, cell-based; summary of the method: as §1
LOX IMVI = experiment: Cytotoxicity was determined in vitro in LOX cells (melanoma) of human tumor cell lines by using MTT assay; format: functional, cell-based
Summary of the method: (§2)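 Cells grown in α-MEM with 15% heat-inactivated FBS, 2 mM L-glutamine, 1 mM pyruvate, insulin and nonessential amino acids at 37 °C, 5% CO2. Seeded at 1500–4000 cells/well and allowed to adhere overnight. Exposed to compound for 48 h, then to fresh medium for 48 h, in quadruplicate per concentration. MTT for 4 h, dye extracted in DMSO, A570 read. IC50 (50% cell kill) from four-parameter logistic fit.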

SK-VLB = experiment: Cytotoxicity was determined in vitro in SKVLB cells(ovarian with upregulated MDRp-glycoprotein) of human tumor cell lines by using MTT assay; format: functional, cell-based; summary of the method: as §1
T47D = experiment: Cytotoxicity was determined in vitro in T47D cells(breast) of human tumor cell lines by using MTT assay; format: functional, cell-based; summary of the method: as §2
[2] = MDR ratio as the ratio of IC50 value against SKVLB to that of SKOV3,; format: functional
Mus musculus [3] = experiment: The body weight loss was measured in mice in vivo by using the HT-29 Human colon Xenograft model at a dose of 11 mg/kg; format: functional
Summary of the method: (§3)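 HT29 subcutaneous flank xenografts in female nu/nu mice, 6 per group. Compound in 0.1 M acetate buffer pH 5, 0.2 mL s.c., twice weekly for 5 weeks. Body weight monitored twice weekly. Value is group mean body weight loss, with ≥30% loss considered lethal. Dose ceiling set beforehand by dose-ranging in naive mice on the same schedule.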

Mus musculus [4] = experiment: The no. of deaths of mice(infected with HT-29 cells) was reported at a dose of 11 mg/kg; format: functional
Summary of the method: (§4)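 HT29 s.c. xenografts in female nu/nu mice, 6 per group. Compound given s.c. in 0.1 M sodium acetate pH 5, twice weekly for 5 weeks. Body weights monitored; mean body weight loss and deaths recorded per dose group. Dose range included the highest dose from a dose-ranging study in naive mice, in which ≥30% weight loss was considered lethal.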

Mus musculus [5] = experiment: (§5) The no. of deaths of mice(infected with HT-29 cells) was reported at a dose of 9 mg/kg; format: ADME, organism-based; parameters: dose 9 mg/kg; details: in vivo; summary of the method: as §4
Mus musculus [6] = experiment: In vivo efficacy of tumor growth ratio(T/B) of compound was calculated by using the HT-29 Human colon Xenograft model in mice at a dose of 9 mg/kg; format: functional
Summary of the method: (§6)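 Female nu/nu mice (18–24 g) given 10^6 HT29 cells subcutaneously in the left axillary flank. Grouped at 6 per dose with matched body weight and palpable tumor of about 150 mm². Compound in 0.1 M sodium acetate pH 5, 0.2 mL s.c., twice weekly for 5 weeks. Volume = length × width²/2 by calipers. T/B = end-of-treatment mean volume divided by initial mean volume.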

Mus musculus [7] = experiment: In vivo efficacy of tumor growth ratio(T/B) of compound was calculated by using the HT-29 Human colon Xenograft model in mice at a dose of 5 mg/kg; format: functional; summary of the method: as §6
Mus musculus [8] = experiment: In vivo efficacy of tumor growth ratio(T/B) of compound was calculated by using the HT-29 Human colon Xenograft model in mice at a dose of 11 mg/kg; format: functional; summary of the method: as §6
Mus musculus [9] = experiment: The body weight loss was measured in mice in vivo by using the HT-29 Human colon Xenograft model at a dose of 5 mg/kg; format: functional; summary of the method: as §3
HT-29 [10] = experiment: In vivo efficacy of tumor growth ratio(T/B) of compound was calculated by using the HT-29 Human colon Xenograft model in mice at a dose of 7 mg/kg; format: functional; summary of the method: as §6
Mus musculus [11] = experiment: The no. of deaths of mice(infected with HT-29 cells) was reported at a dose of 5 mg/kg; format: functional; summary of the method: as §4
Mus musculus [12] = experiment: The body weight loss was measured in mice in vivo by using the HT-29 Human colon Xenograft model at a dose of 7 mg/kg; format: functional; summary of the method: as §3
Mus musculus [13] = experiment: The no. of deaths of mice(infected with HT-29 cells) was reported at a dose of 7 mg/kg; format: functional; summary of the method: as §4
Mus musculus [14] = experiment: The body weight loss was measured in mice in vivo by using the HT-29 Human colon Xenograft model at a dose of 9 mg/kg; format: functional; summary of the method: as §3
Mus musculus [15] = experiment: In vivo efficacy of tumor growth ratio(T/B) of compound was calculated by using the HT-29 Human colon Xenograft model in mice at a dose of 6 mg/kg; format: functional; summary of the method: as §6
Mus musculus [16] = experiment: as §5; format: functional; summary of the method: as §4
Mus musculus [17] = experiment: The body weight loss was measured in mice in vivo by using the HT-29 Human colon Xenograft model at a dose of 12 mg/kg; format: functional; summary of the method: as §3
Mus musculus [18] = experiment: The body weight loss was measured in mice in vivo by using the HT-29 Human colon Xenograft model at a dose of 6 mg/kg; format: functional; summary of the method: as §3
Mus musculus [19] = experiment: The no. of deaths of mice(infected with HT-29 cells) was reported at a dose of 6 mg/kg; format: functional; summary of the method: as §4
Mus musculus [20] = experiment: The no. of deaths of mice(infected with HT-29 cells) was reported at a dose of 3 mg/kg; format: functional; summary of the method: as §4
Mus musculus [21] = experiment: In vivo efficacy of tumor growth ratio(T/B) of compound was calculated by using the HT-29 Human colon Xenograft model in mice at a dose of 3 mg/kg; format: functional
Summary of the method: (§7)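 Female nu/nu mice, 10⁶ HT29 cells implanted subcutaneously in the flank. Groups of 6 started at about 150 mm2 palpable tumor. Compound in 0.1 M sodium acetate pH 5 given s.c. twice weekly for 5 weeks. Tumor volume from calipers as length × width²/2. T/B is mean volume at end of treatment divided by mean initial volume.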

Mus musculus [22] = experiment: The no. of deaths of mice(infected with HT-29 cells) was reported at a dose of 12 mg/kg; format: ADME, organism-based; parameters: dose 12 mg/kg; details: in vivo; summary of the method: as §4
Mus musculus [23] = experiment: In vivo efficacy of tumor growth ratio(T/B) of compound was calculated by using the HT-29 Human colon Xenograft model in mice at a dose of 12 mg/kg; format: functional; summary of the method: as §6
Mus musculus [24] = experiment: The body weight loss was measured in mice in vivo by using the HT-29 Human colon Xenograft model at a dose of 3 mg/kg; format: functional; summary of the method: as §4
Mus musculus [25] = experiment: The no. of deaths of mice(infected with HT-29 cells) was reported at a dose of 2 mg/kg; format: functional; summary of the method: as §4
Mus musculus [26] = experiment: In vivo efficacy of tumor growth ratio(T/B) of compound was calculated by using the HT-29 Human colon Xenograft model in mice at a dose of 1 mg/kg; format: functional; summary of the method: as §7
Mus musculus [27] = experiment: The no. of deaths of mice(infected with HT-29 cells) was reported at a dose of 4 mg/kg; format: functional; summary of the method: as §4
Mus musculus [28] = experiment: The body weight loss was measured in mice in vivo by using the HT-29 Human colon Xenograft model at a dose of 4 mg/kg; format: functional; summary of the method: as §4
Mus musculus [29] = experiment: In vivo efficacy of tumor growth ratio(T/B) of compound was calculated by using the HT-29 Human colon Xenograft model in mice at a dose of 4 mg/kg; format: functional; summary of the method: as §7
Mus musculus [30] = experiment: In vivo efficacy of tumor growth ratio(T/B) of compound was calculated by using the HT-29 Human colon Xenograft model in mice at a dose of 2 mg/kg; format: functional; summary of the method: as §7
Mus musculus [31] = experiment: The no. of deaths of mice(infected with HT-29 cells) was reported at a dose of 1 mg/kg; format: functional; summary of the method: as §4
Mus musculus [32] = experiment: The body weight loss was measured in mice in vivo by using the HT-29 Human colon Xenograft model at a dose of 1 mg/kg; format: functional; summary of the method: as §4
Mus musculus [33] = experiment: The body weight loss was measured in mice in vivo by using the HT-29 Human colon Xenograft model at a dose of 2 mg/kg; format: functional; summary of the method: as §4

Compound | IC50 (SK-OV-3) [nM] | IC50 (HT-29 [1]) [nM] | IC50 (LOX IMVI) [nM] | IC50 (SK-VLB) [nM] | IC50 (T47D) [nM] | MDR ratio [2] | Efficacy (Mus musculus [6]) | BW loss (Mus musculus [14]) [%] | Deaths (Mus musculus [20]) | Efficacy (Mus musculus [21]) | BW loss (Mus musculus [24]) [%] | also measured
CC[C@@]1(O)C(=O)OCc2c1cc1n(c2=O)Cc2cc3ccccc3nc2-1 [CAMPTOTHECIN] | 37 | 46 | 48 | 41 | 207 | – | – | – | – | – | – | –
CC[C@@]1(O)C(=O)OCc2c1cc1n(c2=O)Cc2c-1nc1cc3c(cc1c2CCl)OCCO3 | 4 | 13 | – | 8 | – | 2 | – | – | – | – | – | –
CC[C@@]1(O)C(=O)OCc2c1cc1n(c2=O)Cc2cc3c(CN(C)C)c(O)ccc3nc2-1 [TOPOTECAN] | 44 | 25 | 5 | 149 | 104 | – | 4.3 | 17 | – | – | – | BW loss (Mus musculus [3]): 23%; Deaths (Mus musculus [4]): 0; Deaths (Mus musculus [5]): 2; Efficacy (Mus musculus [7]): 8.6; Efficacy (Mus musculus [8]): 2.9; BW loss (Mus musculus [9]): 15%; Efficacy (HT-29 [10]): 7; Deaths (Mus musculus [11]): 0; BW loss (Mus musculus [12]): 11%; Deaths (Mus musculus [13]): 0
COc1cccc2c1C(=O)c1c(O)c3c(c(O)c1C2=O)C[C@@](O)(C(=O)CO)C[C@@H]3O[C@H]1C[C@H](N)[C@H](O)[C@H](C)O1 [DOXORUBICIN] | 36 | 331 | 42 | 5650 | 72 | 160 | – | – | – | – | – | –
CC[C@@]1(O)C(=O)OCc2c1cc1n(c2=O)Cc2c-1nc1cc3c(cc1c2CN1CCN(C)CC1)OCCO3.O=C(O)C(F)(F)F | 16 | 6 | 1 | 102 | 38 | 6 | 0.8 | 7 | 0 | 5.5 | 8 | Efficacy (Mus musculus [15]): 1.6; Deaths (Mus musculus [16]): 0; BW loss (Mus musculus [17]): 22%; BW loss (Mus musculus [18]): 5%; Deaths (Mus musculus [19]): 0; Deaths (Mus musculus [22]): 2; Efficacy (Mus musculus [23]): 0.4
CC[C@@]1(O)C(=O)OCc2c1cc1n(c2=O)Cc2c-1nc1cc3c(cc1c2CN1CCN(C)CC1)OCO3.O=C(O)C(F)(F)F | 4 | 2 | 0.5 | 17 | 30 | – | – | – | 0 | 0.9 | 12 | Deaths (Mus musculus [25]): 0; Efficacy (Mus musculus [26]): 6.4; Deaths (Mus musculus [27]): 0; BW loss (Mus musculus [28]): 20%; Efficacy (Mus musculus [29]): 0.6; Efficacy (Mus musculus [30]): 1.7; Deaths (Mus musculus [31]): 0; BW loss (Mus musculus [32]): 11%; BW loss (Mus musculus [33]): 8%
